Molecules are shown by their SMILES. Active and inactive are the calls of the source. The calls are words filed in the database; no cut-off is given here.

Assay [1] deals with Alpha/beta hydrolase domain-containing protein 17B (Homo sapiens) (UniProt Q5VST6). Briefly: Inhibition of FAM108B1 binding to FP-biotin in [12C][14N]-lysine, arginine and [13C6][15N2]-lysine, arginine labeled HEK293T cells at 20 uM after 1 hr by isotopic activity-based protein profiling-MudPIT assay. Type of assay: cell-based. The settings on record: HEK-293T. An outline of the steps:
(§1)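 SILAC HEK 293T: light cells (12C14N-Lys/Arg) treated with compound, heavy cells (13C6 15N2-Lys/Arg) with DMSO, 1 h at 37 °C. Proteomes were mixed 1:1 (0.5 mg each) and labeled with FP-biotin (5 μM, 1 h, 25 °C), then streptavidin-enriched, digested on bead with trypsin, and run by MudPIT. Light/heavy ratios were normalized to a DMSO/DMSO control. Only SHs with ≥2 quantifiable peptides were kept; mean ± SEM across peptides.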

In assay [2] the target is Diacylglycerol lipase-beta (Homo sapiens) (UniProt Q8NCG7). Briefly: Inhibition of DAGLB binding to FP-biotin in [12C][14N]-lysine, arginine and [13C6][15N2]-lysine, arginine labeled HEK293T cells at 20 uM after 1 hr by isotopic activity-based protein profiling-MudPIT assay. Format: cell-based. To be noted: HEK-293T. An outline of the steps:
as §1

Chain of Diacylglycerol lipase-beta (Homo sapiens) (Q8NCG7 whole entry): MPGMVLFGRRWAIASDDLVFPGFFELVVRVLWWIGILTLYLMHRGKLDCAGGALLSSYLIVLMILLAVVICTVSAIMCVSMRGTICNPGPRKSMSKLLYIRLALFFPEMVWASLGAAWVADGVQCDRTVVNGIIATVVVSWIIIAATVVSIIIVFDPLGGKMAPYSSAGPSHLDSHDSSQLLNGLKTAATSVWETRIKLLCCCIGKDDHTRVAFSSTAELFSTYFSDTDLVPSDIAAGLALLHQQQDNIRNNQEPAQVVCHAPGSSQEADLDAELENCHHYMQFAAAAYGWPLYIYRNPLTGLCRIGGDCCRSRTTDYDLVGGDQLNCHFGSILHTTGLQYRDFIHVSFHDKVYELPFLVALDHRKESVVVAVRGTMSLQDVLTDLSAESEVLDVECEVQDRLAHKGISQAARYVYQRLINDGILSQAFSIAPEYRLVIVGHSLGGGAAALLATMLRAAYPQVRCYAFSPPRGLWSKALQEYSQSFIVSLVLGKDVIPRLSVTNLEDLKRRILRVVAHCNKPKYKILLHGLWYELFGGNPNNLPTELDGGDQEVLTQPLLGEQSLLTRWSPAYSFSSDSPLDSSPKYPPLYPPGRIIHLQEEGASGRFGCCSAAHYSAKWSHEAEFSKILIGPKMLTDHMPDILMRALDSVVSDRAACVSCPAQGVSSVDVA
Chain of Alpha/beta hydrolase domain-containing protein 17B (Homo sapiens) (Q5VST6 whole entry, the tested form may be a part): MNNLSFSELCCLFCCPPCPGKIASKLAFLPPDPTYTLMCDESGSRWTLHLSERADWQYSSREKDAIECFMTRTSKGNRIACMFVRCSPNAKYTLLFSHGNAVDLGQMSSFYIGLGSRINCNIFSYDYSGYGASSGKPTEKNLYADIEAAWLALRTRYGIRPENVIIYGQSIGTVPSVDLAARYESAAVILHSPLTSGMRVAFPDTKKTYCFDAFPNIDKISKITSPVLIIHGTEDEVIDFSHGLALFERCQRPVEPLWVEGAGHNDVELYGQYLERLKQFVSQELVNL

In the case of `N#C/C(=C\c1cccn1S(=O)(=O)c1cccc([N+](=O)[O-])c1)S(=O)(=O)c1ccc(F)cc1`, the inhibition result in assay [1] and in assay [2] was “inactive” each time.

For the origin of these results see ChEMBL document CHEMBL2203175, “Discovery and optimization of sulfonyl acrylonitriles as selective, covalent inhibitors of protein phosphatase methylesterase-1” (J Med Chem, 2011).
